From ChEMBL document CHEMBL3045423, “Cynodontin: a fungal metabolite with antifungal properties” (J Agric Food Chem, 2003)
≈ marks a conversion by molar mass, not a printed value. Calls of active or inactive are those of the source. The rule behind the calls is not given here.

What was measured:
Brassica oleracea [1] = experiment: Phytotoxicity in Brassica oleracea (broccoli) assessed as seed germination at 250 mg/mL applied as seed dressings after 8 to 14 days (reference value: […] +/- 4.2%); assay type: organism-based; conditions: in vivo
Brassica oleracea [2] = experiment: Phytotoxicity in Brassica oleracea (cabbage) assessed as seed germination at 250 mg/mL applied as seed dressings after 8 to 14 days (reference value: 90 +/- 5.3%); assay type: organism-based; conditions: in vivo
Solanum melongena = experiment: Phytotoxicity in Solanum melongena (eggplant) assessed as seed germination at 250 mg/mL applied as seed dressings after 8 to 14 days (reference value: 84.7 +/- 2.3%); assay type: organism-based; conditions: in vivo
Capsicum annuum = experiment: Phytotoxicity in Capsicum annuum (pepper) assessed as seed germination at 250 mg/mL applied as seed dressings after 8 to 14 days (reference value: 84.7 +/- 4.6%); assay type: organism-based; conditions: in vivo
Botrytis cinerea [3] = experiment: Antifungal activity against Botryotinia fuckeliana assessed as inhibition of conidia germination at 1 to 10 ug/mL after 5 hr by light adverse phase microscopic analysis; assay type: functional, organism-based
In short: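 B. cinerea conidia (10^6/mL in water) applied as 0.2 mL droplets onto water-agar (agar plus deionized water) with or without test substance added in acetone. Incubated 5 h in the dark at 25 °C. Percent germination scored from 200 conidia per dish under light microscopy.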

Verticillium dahliae = experiment: Antifungal activity against Verticillium dahliae assessed as mycelial growth inhibition after 4 to 8 days; assay type: functional; conditions: read-out: ED50 (the source's name)
In short: (§1)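 Test substance added in acetone (solvent at most 0.8% in treated and control plates) to sterilized potato dextrose agar. Plates inoculated with 0.5 cm mycelial blocks and incubated in the dark at 25 °C for 4-8 days depending on species. Linear growth inhibition estimated from colony diameter.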

Sclerotinia sclerotiorum = experiment: Antifungal activity against Sclerotinia sclerotiorum assessed as mycelial growth inhibition after 4 to 8 days; assay type: functional; conditions: read-out: ED50 (the source's name); in short: as §1
Sclerotinia minor = experiment: Antifungal activity against Sclerotinia minor assessed as mycelial growth inhibition after 4 to 8 days; assay type: functional; conditions: read-out: ED50 (the source's name); in short: as §1
Botrytis cinerea [4] = experiment: Antifungal activity against Botryotinia fuckeliana assessed as mycelial growth inhibition after 4 to 8 days; assay type: functional; conditions: read-out: ED50 (the source's name); in short: as §1
Lactuca sativa = experiment: Phytotoxicity in Lactuca sativa (lettuce) assessed as seed germination at 250 mg/mL applied as seed dressings after 8 to 14 days (reference value: 90 +/- 5.3%); assay type: organism-based; conditions: in vivo
Cucumis melo = experiment: Phytotoxicity in Cucumis melo (muskmelon) assessed as seed germination at 250 mg/mL applied as seed dressings after 8 to 14 days (reference value: 90 +/- 2%); assay type: organism-based; conditions: in vivo
Cucumis sativus = experiment: Phytotoxicity in Cucumis sativus (cucumber) assessed as seed germination at 250 mg/mL applied as seed dressings after 8 to 14 days (reference value: […] +/- 1.2%); assay type: organism-based; conditions: in vivo
Solanum lycopersicum = experiment: Phytotoxicity in Solanum lycopersicum (tomato) assessed as seed germination at 250 mg/mL applied as seed dressings after 8 to 14 days (reference value: 94 +/- 2%); assay type: organism-based; conditions: in vivo
[5] = system: Brassica oleracea var. botrytis (cauliflower); experiment: Phytotoxicity in Brassica oleracea var. botrytis assessed as seed germination at 250 mg/mL applied as seed dressings after 8 to 14 days (reference value: 97.3 +/- 1.2%); conditions: in vivo

SMILES | Activity (Brassica oleracea [1]) [%] | Activity (Brassica oleracea [2]) [%] | Activity (Solanum melongena) [%] | Activity (Capsicum annuum) [%] | inhibition (Botrytis cinerea [3]) | EC50 (Verticillium dahliae) [µg/mL] | EC50 (Sclerotinia sclerotiorum) [µg/mL] | EC50 (Sclerotinia minor) [µg/mL] | EC50 (Botrytis cinerea [4]) [µg/mL] | Activity (Lactuca sativa) [%] | Activity (Cucumis melo) [%] | Activity (Cucumis sativus) [%] | Activity (Solanum lycopersicum) [%] | Activity [5] [%]
O=C1c2ccccc2C(=O)c2ccccc21 [ANTHRAQUINONE] | 87.3 | 88 | 82.7 | 85.3 | inactive | > 100 | > 100 | > 100 | > 100 | 88 |  |  |  | 
Cc1cc(O)c2c(c1)C(=O)c1cccc(O)c1C2=O [CHRYSOPHANOL] |  |  |  |  | inactive | > 100 | > 100 | 74.1 (≈ 292 µM) | > 100 |  |  |  |  | 
Cc1cc(O)c2c(c1O)C(=O)c1c(O)ccc(O)c1C2=O [Cynodontin] | 88 | 89.3 | 82.7 | 84.7 | inactive | 11.5 (≈ 40.3 µM) | 5.52 (≈ 19.3 µM) | 4.31 (≈ 15.1 µM) | 5.25 (≈ 18.3 µM) | 96.7 | 90.7 | 94 | 95.3 | 96.7
Cc1cc(O)c2c(c1)C(=O)c1cc(O)cc(O)c1C2=O [EMODIN] |  |  |  |  | inactive | > 100 | 66.5 (≈ 246 µM) | 38.9 (≈ 144 µM) | 41.2 (≈ 153 µM) |  |  |  |  | 
